Source: ChEMBL document CHEMBL1139409, “Pestalachlorides A-C, antifungal metabolites from the plant endophytic fungus Pestalotiopsis adusta” (Bioorg Med Chem, 2008)
≈ marks a conversion by molar mass, not a printed value.

How the values were obtained:
Type in all cases: functional, organism-based
Fusarium culmorum = assay: Antifungal activity against Fusarium culmorum by Almar blue assay
How it was run: (§1)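 Plant pathogen strains from CGMCC, maintained on potato dextrose agar; inocula from broth cultures grown 25 °C for 48 h, final suspension 1 × 10^4 hyphae/mL. Samples from 10 mg/mL DMSO stock, serially diluted, in triplicate, with alamar blue indicator; incubated 28 °C for 48 h, fluorescence read at Ex/Em 544/590 nm. Inhibition rate plotted against concentration to give IC50 and MIC; NCCLS-based method.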

Fusarium graminearum = assay: Antifungal activity against Gibberella zeae by Almar blue assay; how it was run: as §1
Verticillium albo-atrum = assay: Antifungal activity against Verticillium albo-atrum by Almar blue assay; how it was run: as §1

COc1c(Cl)c(C)c(Cl)c(O)c1C1NC(=O)c2c(O)cc(O)c(CC=C(C)C)c21 (racemic) [PESTALACHLORIDE A]
IC50 (Fusarium culmorum): 0.89 µM
MIC (Fusarium culmorum): 7.2 µM (≈ 3.16 µg/mL)
IC50 (Fusarium graminearum): 54.4 µM
MIC (Fusarium graminearum): 114 µM (≈ 50.1 µg/mL)
IC50 (Verticillium albo-atrum): 58.3 µM
MIC (Verticillium albo-atrum): 114 µM (≈ 50.1 µg/mL)

COc1c(Cl)c(C)c(Cl)c2c1[C@H]1c3c(C=O)c(O)cc(O)c3C[C@@H]1C(C)(C)O2 (racemic) [PESTALACHLORIDE C]
IC50 (Fusarium culmorum): > 118 µM
MIC (Fusarium culmorum): > 237 µM
IC50 (Fusarium graminearum): > 118 µM
MIC (Fusarium graminearum): > 237 µM
IC50 (Verticillium albo-atrum): > 118 µM
MIC (Verticillium albo-atrum): > 237 µM

CC(C)=CCc1c(O)cc(O)c2c1C(=O)c1c(O)c(Cl)c(C)c(Cl)c1OC2 [PESTALACHLORIDE B]
IC50 (Fusarium culmorum): 4.7 µM
MIC (Fusarium culmorum): 49 µM (≈ 20.1 µg/mL)
IC50 (Fusarium graminearum): 1.1 µM
MIC (Fusarium graminearum): 12.2 µM (≈ 4.99 µg/mL)
IC50 (Verticillium albo-atrum): 7.9 µM
MIC (Verticillium albo-atrum): 12.2 µM (≈ 4.99 µg/mL)
